Assay outcomes: PubChem BioAssay, several laboratories
PTPN22 inh 2 = LYP (human) phosphatase inhibition. inhibition, % at 2 µM. Q9Y2R2. AID 640. 0.21% of 96,000 active. recombinant LYP catalytic domain, DiFMUP fluorescence;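 active = inhibition at 2 µM at or above a set limit, the screen mean plus 3 SD, cut at about 24% in these data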
Rev-RRE block = disrupts HIV-1 Rev binding to RRE RNA; 0.79% of 97,000 active; inhibition, % at 8 µM; Rev peptide-RRE RNA binding, FRET; P05866; AID 704;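 active = inhibition above the screen-wide mean plus 3 SD, cut at about 35% in these data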
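Assay system: Labelled RRE RNA duplex and labelled Rev peptide | Times: 5 min preincubation and 15 min binding, 25 °C | Detection: FRET, ex 480 nm, em 540 and 671 nm | Evaluation: % inhibition of FRET ratio versus controls | Benchmarks: DMSO wells as 0% and neomycin B wells as 100% inhibition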
PTPN22 act = activators of human LYP (PTPN22) phosphatase. Q9Y2R2. recombinant LYP, DiFMUP fluorescence; 0 = plate median, 100 = signal doubled. activation, % at 2 µM. 0.11% of 96,000 active. AID 697;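 active = activation at 2 µM above a set limit, the mean plus 5 SD, cut at about 37% in these data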
FAK inh = FAK (human) kinase inhibition | Q05397 | biochemical FAK kinase activity assay | inhibition, %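 (tested at 7 µM)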 | 0.84% of 97,000 active; in the data active = inhibition above about 19%
Target sequence (Q05397 whole entry, looked up): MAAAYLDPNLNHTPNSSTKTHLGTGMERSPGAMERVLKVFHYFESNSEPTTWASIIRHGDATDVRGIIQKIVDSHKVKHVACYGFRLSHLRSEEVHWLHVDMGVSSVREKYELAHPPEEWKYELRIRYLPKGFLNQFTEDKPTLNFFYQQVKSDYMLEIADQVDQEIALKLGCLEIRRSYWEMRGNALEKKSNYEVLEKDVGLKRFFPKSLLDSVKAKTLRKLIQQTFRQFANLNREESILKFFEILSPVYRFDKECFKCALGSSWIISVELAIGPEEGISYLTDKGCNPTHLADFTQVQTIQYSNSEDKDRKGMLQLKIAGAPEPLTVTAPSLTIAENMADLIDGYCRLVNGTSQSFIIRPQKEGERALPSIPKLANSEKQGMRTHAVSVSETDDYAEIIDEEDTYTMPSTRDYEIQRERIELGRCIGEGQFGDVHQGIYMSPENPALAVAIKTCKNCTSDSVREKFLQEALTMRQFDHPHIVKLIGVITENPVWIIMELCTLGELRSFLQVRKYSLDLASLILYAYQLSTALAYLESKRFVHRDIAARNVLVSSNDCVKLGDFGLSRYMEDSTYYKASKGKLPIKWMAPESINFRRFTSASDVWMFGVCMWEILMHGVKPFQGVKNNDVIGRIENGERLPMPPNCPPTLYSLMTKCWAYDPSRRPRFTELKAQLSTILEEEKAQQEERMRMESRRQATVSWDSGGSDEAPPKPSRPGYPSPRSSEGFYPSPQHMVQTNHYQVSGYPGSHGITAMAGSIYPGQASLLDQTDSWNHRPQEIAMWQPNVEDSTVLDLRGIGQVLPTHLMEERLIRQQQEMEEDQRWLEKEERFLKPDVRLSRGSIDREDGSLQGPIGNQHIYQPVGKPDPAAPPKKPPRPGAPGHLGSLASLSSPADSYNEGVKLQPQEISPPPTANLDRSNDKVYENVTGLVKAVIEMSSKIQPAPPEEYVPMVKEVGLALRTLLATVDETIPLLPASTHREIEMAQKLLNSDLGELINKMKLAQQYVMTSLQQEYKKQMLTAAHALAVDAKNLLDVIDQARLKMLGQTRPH
EphB4 ephrin blk = EphB4-ephrin-B2 interaction antagonism; P54760; EphB4 LBD / TNYL-RAW-Alexa532 peptide, fluorescence polarization; inhibition, % at 7 µM; 0.15% of 97,000 active; AID 720;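 active = inhibition above the screen-wide mean inhibition plus 3 SD, cut at about 15% in these data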
Large screens that a line does not name were inactive; [ ] = remark or other dose. Only some compounds are listed: those with a hit (about 1.9% of all), similar ones and a draw of the others.

COc1ccc(C(C)NC(=O)c2ccccc2)cc1 (configuration not stated)	EphB4 ephrin blk 16.0
O=C1c2ccccc2C(=O)N1CCN1CCCCC1	none
Cn1c(CSc2nc3ccccc3s2)nnc1SCC(=O)NCCCN1CCOCC1	none
O=S(=O)(Nc1ccc(S(=O)(=O)N2CCCCC2)cc1)c1cccs1	none
N#C/C(C(=O)c1ccccc1)=C1/SC=C(N)N1c1ccccc1	Rev-RRE block 118.2[fluorescence artefact?]
CCOc1cc(C(c2c(C)[nH][nH]c2=O)c2c(C)[nH][nH]c2=O)ccc1OCc1ccc([N+](=O)[O-])cc1	none
Nc1cc2c(cc1C(=O)c1ccc(Cl)cc1)OCCO2	none
COc1ccc(OC)c2c1C(=O)c1ccccc1C2=O	Rev-RRE block 75[fluorescence artefact?]
CC(C)c1ccc(NC(=O)NC2CCN(CC(=O)Nc3cccc4ccccc34)CC2)cc1	none
COCCCNc1ncnc2c1[nH]c1ccccc12	PTPN22 inh 2 33.6
O=C1CCNc2cc3ccccc3cc21	Rev-RRE block 44.5
CC1CCCC(C)N1C(=O)c1cccc2c1-c1ccccc1/C2=N/O (configuration not stated)	none
Cc1c(NC(=O)C(C)OC(=O)[C@@H](NC(=O)c2ccccc2)C(C)C)c(=O)n(-c2ccccc2)n1C (some centres not stated)	none
CCOC(=O)N1CC=C2C(C#N)=C(N)C(C#N)(C#N)[C@H](c3ccsc3)[C@H]2C1	none
O=C(c1ccccc1)c1ccc2ccccc2n1	none
CC(=O)c1ccc2c3c(cccc13)C(=O)N(c1c(C)nn(C)c1C)C2=O	none
COc1ccc(CN2CCN(C(=O)c3ccco3)CC2)cc1	PTPN22 inh 2 36.8
COc1ccc(-c2nnn(CC(=O)N3CCOCC3)n2)cc1	none
O=C(Nc1nc(-c2ccccn2)cs1)c1ncc(Cl)c(Cl)c1Cl	PTPN22 inh 2 27.0
Cc1ccc(S(=O)(=O)N[C@H](C(=O)Oc2ccc3c(C(F)(F)F)cc(=O)oc3c2)c2ccccc2)cc1	Rev-RRE block 58.2
COC(=O)c1c(C)c2c(C)cc3ccccn3c-2c1C(=O)OC	Rev-RRE block 45.9
Clc1ccc(CCNc2ncnc3nc[nH]c23)cc1	none
CCN1CC=C2C(C1)C(c1ccc(Cl)s1)C(C#N)=C(N)C2(C#N)C#N (configuration not stated)	Rev-RRE block 86.8[fluorescence artefact?]
CCC(=O)N/C(=N\OCc1ccc(F)cc1)c1nonc1NC(=O)CC	none
CCN1CCc2c(sc(N)c2C(N)=O)C1	Rev-RRE block 63.0
Cc1c(N)cccc1-c1nc2ccccc2[nH]1	none
O=[N+]([O-])c1cccc(/C=C/c2nc(C=Nc3ccccc3)c(O)o2)c1	Rev-RRE block 40.7
Cc1c(Cl)c([N+](=O)[O-])nn1CC(=O)NC12CC3CC(CC(C3)C1)C2	none
O=C(NCc1cccs1)C1CCN(C(=O)NCc2ccccc2)CC1	none
O=c1c2c3c(sc2n2c(=S)[nH]nc2n1Cc1ccccc1)CN(Cc1ccccc1)CC3	none
O=C(O)C(=O)/C(=C\c1ccccc1)c1ccc2ccccc2n1	Rev-RRE block 77.7
On1cnnc1-c1ccccc1	none
CN(C)c1ccc(/C=C(\C#N)C(=O)Nc2nc3c(s2)CCN(Cc2ccccc2)C3)cc1	Rev-RRE block 103.6[fluorescence artefact?]
CCCCOc1ccc(-c2nnn(C(C)(C)C(=O)OC)n2)cc1	none
O=C(c1ccc2c(c1)OCO2)[C@@H]1[C@@H]2C(=O)N(C3CCCCC3)C(=O)[C@@H]2C2c3ccccc3C=CN21 (some centres not stated)	none
CC(C)COC(=O)c1cccc2c1-c1ccccc1/C2=N\O	FAK inh 54.7
Cc1noc(/C=C/c2ccc(-c3ccccc3Cl)o2)c1[N+](=O)[O-]	Rev-RRE block 103.5[fluorescence artefact?]
COn1cnnc1-c1ccccc1	Rev-RRE block 41
CC(=O)N1C(=O)C(=C2C=C(C)OC(C)=C2)c2ccccc21	Rev-RRE block 110[fluorescence artefact?]
O=C1CC(c2ccccc2)CC(O)=C1C=NCCN1CCN(C(=O)Nc2ccccc2)CC1 (configuration not stated)	none
O=C1/C(=C/c2ccccc2)Nc2ccccc21	Rev-RRE block 129[fluorescence artefact?]
Cn1c(-c2c(N)n(CCc3ccccc3)c3nc4ccccc4nc23)nc2ccccc21	Rev-RRE block 44
CC12CCC(C(=O)N3CCc4ccccc43)(CC1=O)C2(C)C (configuration not stated)	none
Cc1sc2nc(C3CC3)nc(NCCNS(C)(=O)=O)c2c1C	none
CCC(C)[C@H](Nc1nc(-c2ccccc2)nc2c1oc1ccccc12)C(=O)O (some centres not stated)	none
CC(/C=N/NC(=O)c1cc(-c2ccncc2)nc2ccccc12)=C\c1ccco1	none
O=C(c1ccccc1)N1CCCCC(S(=O)(=O)c2ccc3ccccc3c2)C1=O (configuration not stated)	none
CCCCn1c2nc3ccccc3nc2c2c(=O)n(CCC)cnc21	none
CC(=O)Nc1cccc(NC(=O)CSc2nnc(Cc3cccn3C)n2-c2ccc(C)cc2)c1	EphB4 ephrin blk 16.4
CCCCCn1nc(-c2ccccc2)c2nc3ccccc3nc21	Rev-RRE block 90.0[fluorescence artefact?]
COc1ccc(-n2nnnc2SCC(=O)c2ccc(O)c(O)c2)cc1	PTPN22 inh 2 35.0
CC1=Nc2ccccc2/C1=C\c1nc(-c2ccc(C(F)(F)F)cc2)oc1O	Rev-RRE block 125.8[fluorescence artefact?], EphB4 ephrin blk 24.8
CCCCC1(C)OC(=O)C(=Cc2ccc(N(C)C)cc2)C(=O)O1 (configuration not stated)	Rev-RRE block 53.8
Cc1cc([N+](=O)[O-])nn1CC(=O)NNC(=S)Nc1ccc([N+](=O)[O-])cc1	PTPN22 inh 2 35
Oc1c(CN2CCCCC2)cc(COCc2ccccc2)c2cccnc12	EphB4 ephrin blk 19.8
CCOC(=O)c1ccc2c(c1)N(CC)/C(=C\C=C1/SC(=S)N(CC)C1=O)N2CC	Rev-RRE block 133[fluorescence artefact?]
Cc1ccc(C2C(C#N)=C(N)SC(N)=C2C#N)o1	Rev-RRE block 91.7[fluorescence artefact?]
Cc1ccc(CNc2ccc3c(c2)OCO3)c(C)c1	Rev-RRE block 90.3[fluorescence artefact?]
CCCC(=O)Nc1ccc2c(c1)nc(CCNC(=O)c1ccccc1)n2C	PTPN22 inh 2 26.7
Cc1c(O)cc2n(c1=O)-c1ccccc1C2(C)C	EphB4 ephrin blk 16.3
COCCCn1c(N)c(-c2nc3ccccc3n2C)c2nc3ccccc3nc21	Rev-RRE block 58
CC1=Nc2ccccc2/C1=C\c1nc(-c2ccccc2)oc1O	Rev-RRE block 54.1
Cn1c(=O)cc(SCC(=O)NCCN2CCN(c3ccccc3F)CC2)c2cc(Cl)ccc21	PTPN22 inh 2 33.2
CN1C=CC2=C(C#N)C(N)C(C#N)(C#N)[C@H](c3ccccc3)[C@H]2C1 (some centres not stated)	Rev-RRE block 60
COCCn1c(Cc2ccccc2)nnc1SCc1nc2ccccc2c(=O)[nH]1	PTPN22 inh 2 28
CCCCOc1ccc(C(=O)NCc2ccccn2)cc1	none
CCOC(=O)SC1=N/C(=C\c2ccc(N(C)C)cc2)C(=O)S1	Rev-RRE block 101.4[fluorescence artefact?]
O=C(NCc1ccco1)N1c2ccccc2Sc2ccccc21	none
Cc1ccc(N(CC(=O)NC(C)c2ccccc2)S(=O)(=O)c2cccs2)cc1 (configuration not stated)	none
Cc1c(Cc2ccccc2)sc(NC(=O)c2ccco2)c1C(N)=O	FAK inh 25
